# Bioassay records: PubChem, several laboratories
# In the library only some 4.4% were active in any assay of this set; here they are far more common.
# MsrA inh: inhibits bovine methionine sulfoxide reductase A; purified bovine MsrA, absorbance read-out; inhibition, % at 15.5 µM; 360,000 compounds, 0.75% hits; AID 651718; in the data active means inhibition above about 4.5%;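 further: 0% = vehicle wells with enzyme and 100% = reference inhibitor wells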
# bovine MsrA act: activators of bovine methionine sulfoxide reductase A | purified bovine MsrA, absorbance read-out | activation, % at 10.6 µM | 360,000 compounds, 0.3% hits | AID 602163; in the data active means activation above about 7.5%;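 further: 0% = vehicle and 100% = reference activator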
# AI-2 QS modul: modulators of Vibrio harveyi AI-2 quorum sensing system. activity change, % at 7.5 µM. 300,000 compounds, 0.4% hits. Vibrio harveyi JMH597 AI-2 luminescence/OD600 ratio, 9 h; hits give low values; strain lacks LuxN and CqsS sensors; 0 = neutral-control median. AID 2094; in the data active means activity change below about -75%, passing the limit was not always enough; inconclusive means no clear call, values can overlap the other calls;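 further: luminescence divided by OD600 gain over 9 h not by final OD600 alone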
# AHR act: human AHR activation. P35869. AHR-responsive luciferase reporter cells, luminescence. activation, % at 5 µM. 320,000 compounds, 2.5% hits; in the data active means activation above about 47%;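 further: 0% = vehicle wells and 100% = reference agonist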
# Tb MetRS inh: blocks T. brucei methionyl-tRNA synthetase activity; purified T. brucei MetRS, ATP depletion, Kinase-Glo luminescence; inhibition, % at 11.9 µM; 360,000 compounds, 0.4% hits;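 active means inhibition above a per-plate cutoff of the control wells' mean inhibition plus 3 SD, cut at about 5.5% in these data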;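 further: 0% = DMSO wells median and 100% = median of wells with control inhibitor compound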
#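 System: purified T. brucei MetRS enzyme / Detection: Kinase-Glo luciferase luminescence reporting remaining unconsumed ATP / Medium: HEPES buffer with MgCl2, KCl, DTT, spermine, BSA, pyrophosphatase / Replication: singlicate, one well per compound / Evaluation: percent inhibition relative to median high and low control wells / Schedule: 2 h aminoacylation at 25 °C after 15 min preincubation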
# m5-HT2A agonist: agonists of mouse serotonin 5-HT2A receptor (HTR2A); CHO-K1 mHTR2A beta-arrestin complementation, luminescence; percent of 30 µM serotonin response; 360,000 compounds, 0.66% hits; activation, % at 7.6 µM; P35363;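 active means activation above a run cutoff, the mean activation of all tested compounds plus 3 SD, cut at about 14% in these data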;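 further: 0% = plate median of compound wells and 100% = 30 µM serotonin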
# Target sequence (P35363 whole entry, looked up): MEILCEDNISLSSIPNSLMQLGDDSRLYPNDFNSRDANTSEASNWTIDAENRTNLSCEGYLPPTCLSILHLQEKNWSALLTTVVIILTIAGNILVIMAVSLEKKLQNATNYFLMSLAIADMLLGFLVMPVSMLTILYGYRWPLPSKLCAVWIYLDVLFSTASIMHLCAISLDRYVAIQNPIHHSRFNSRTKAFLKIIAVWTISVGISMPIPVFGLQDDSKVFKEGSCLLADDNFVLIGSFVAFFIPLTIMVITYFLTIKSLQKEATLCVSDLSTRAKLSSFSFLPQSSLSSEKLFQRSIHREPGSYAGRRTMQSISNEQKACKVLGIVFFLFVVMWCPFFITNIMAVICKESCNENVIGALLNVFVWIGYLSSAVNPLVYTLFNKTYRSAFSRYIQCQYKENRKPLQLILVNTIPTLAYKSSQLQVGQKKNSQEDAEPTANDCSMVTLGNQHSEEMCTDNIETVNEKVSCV
# JMH597 growth: retest: blocks Vibrio harveyi JMH597 growth | shares compounds with AI-2 QS modul | OD600 absorbance, 9 h; lacks LuxN and CqsS sensors | growth inhibition, % at 7.5 µM | 750 compounds, 1% hits | AID 2726;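 active means every replicate shows growth inhibition above 50%; inconclusive means at least half, but not all, replicates pass that cutoff; inactive means fewer than half of replicates pass it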
# BB721 lum counter: retest counter-screen: BB721 constitutive quorum sensing luminescence decrease; inhibition, % at 7.5 µM; Vibrio harveyi BB721 luminescence, 9 h; shares compounds with AI-2 QS modul; 750 compounds, 95% hits;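 active means inhibition above about 80% in every replicate, not just on average, limit read from the data; inconclusive means at least half of replicates past the limit, but not all; inactive means fewer than half of replicates past the limit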
# BB721 growth rt: retest Vibrio harveyi BB721 growth inhibition; 750 compounds, 3% hits; AID 2728; growth inhibition, % at 7.5 µM; shares compounds with AI-2 QS modul; OD600 absorbance, 9 h;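 active means every replicate shows growth inhibition above 50%; inconclusive means at least half but not all replicates above 50% inhibition; inactive means under half of replicates above 50% inhibition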
# AI-2 QS JMH597: Vibrio harveyi AI-2 signaling luminescence modulation – JMH597 strain, confirmation; inhibition, % at 7.5 µM; Vibrio harveyi JMH597 AI-2 quorum sensing luminescence, 9 h; luxN and CqsS knockout, AI-2 only; shares compounds with AI-2 QS modul; 750 compounds, 97% hits;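 active means every replicate shows more than 75% inhibition of signal versus neutral control wells; inconclusive means half to three quarters of replicates exceed 75% inhibition; inactive means fewer than half of replicates exceed 75% inhibition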
# The depositor's hits bear a star; u = inconclusive; x = not tested or not shown.
SMILES,MsrA inh,bovine MsrA act,AI-2 QS modul,AHR act,Tb MetRS inh,m5-HT2A agonist,JMH597 growth,BB721 lum counter,BB721 growth rt,AI-2 QS JMH597
CC(OC(=O)CCN=C1NS(=O)(=O)c2ccccc21)C(=O)Nc1ccccc1F (stereo not drawn),-1,-1,18,1,0,-2,x,x,x,x
COc1ccc(Cl)cc1N(CC(=O)N1CCCC1)S(C)(=O)=O,0,0,u,-1,0,2,-12,-7,6,-7
Clc1ccc(CON/C=N/c2ncnc3sccc23)c(Cl)c1,1,0,-95*,0,0,10,8,90*,22,94*
CC(C)OC(=O)CC1C(=O)NCCN1C(=O)COc1ccc(C(C)(C)C)cc1 (stereo not drawn),0,-1,7,-2,0,-1,x,x,x,x
CC(C)(C)c1ccc(OCC(O)CN2CCc3ccccc3C2)cc1 (stereo not drawn),-1,-2,-82*,-1,-1,-6,16,81*,1,88*
COC(=O)N/N=C\C=C\c1ccc2c(c1)OCO2,3,-10,3,20,-1,1,x,x,x,x
CCNc1nc(NCC)n2c(SCC(=O)Nc3ccc(NC(C)=O)cc3)nnc2n1,-1,0,3,-2,0,-1,x,x,x,x
O=C(Cc1ccc([N+](=O)[O-])cc1)Nc1nnc(C2CC2)s1,1,-3,-13,7,0,-1,x,x,x,x
CC1(c2ccccc2)NC(=O)N(CC(=O)Nc2ccc3c(c2)OCO3)C1=O (stereo not drawn),0,-6,-95*,9,0,3,-10,96*,-14,98*
Cc1ccc(CNC(=O)C2CCN(S(=O)(=O)c3cccnc3)CC2)cc1,-1,-2,u,0,0,-7,29,93*,8,95*
O=C(Cn1c(=O)sc2ccccc21)Nc1ccc(S(=O)(=O)N2CCCC2)cc1,0,-3,-97*,2,0,-1,15,99*,2,99*
COCCNC(=O)C1(C)CCN(Cc2ccc(C(C)C)cc2)C1 (stereo not drawn),0,-2,x,x,0,-5,x,x,x,x
COc1ccc(OCC(=O)Nc2ccc(S(=O)(=O)N3CCCC3)cc2)cc1,-1,-10,u,1,-1,5,24,95*,28,99*
CC(=O)Nc1ccc(S(=O)(=O)N2CCN(C(=O)c3ncoc3-c3ccc(C)cc3)CC2)cc1,0,-1,0,2,-1,-3,x,x,x,x
COc1ccc(CNC(=S)Nc2cccc(Cl)c2)cc1,0,-3,-84*,29,0,2,0,95*,7,95*
C=CCOc1c(CNc2ccc(C(=O)O)cc2)cccc1OCC,3,-2,-89*,1,0,1,5,95*,-2,98*
Cc1cccc(NS(=O)(=O)c2ccc3[nH]c(=O)oc3c2)c1C,-1,-2,x,2,0,-4,x,x,x,x
COc1ccc(CN2C[C@@]3(O)CC[C@@H](O)[C@@H](OC)[C@@H]3[C@@](C)(O)[C@@H]2CC=C(C)C)cc1,0,x,x,x,x,x,x,x,x,x
O=C(COC(=O)c1ccco1)Nc1nc2ccccc2s1,-1,0,u,22,-1,-2,-2,94*,11,95*
Brc1ccc2nc(-c3ccc(CN4CCC(c5nc6ccccc6[nH]5)CC4)cc3)c(-c3ccccc3)nc2c1,2,x,x,x,x,x,x,x,x,x
O=C(NCCN1CCOCC1)c1ccc(Cl)c([N+](=O)[O-])c1,2,-3,u,-1,0,-1,4,-6,-16,5
CCOC(=O)c1nn(-c2ccccc2)c(=O)cc1OCC(=O)Nc1ccccc1OCC,0,-2,11,0,0,-2,x,x,x,x
C(=C\c1nc(-c2ccccc2)no1)/c1ccccc1,0,-2,-88*,13,0,2,11,95*,13,96*
COc1cc2c(cc1OC)CN(Cc1cc(=O)oc3cc(C)c(C)cc13)CC2,1,-1,4,12,1,1,x,x,x,x
C[C@H](O)[C@@H]1C(=O)N2CCc3c([nH]c4c(-c5ccccc5)cccc34)[C@@H]2C[C@@H]1N(C)C(=O)c1ccccc1F,1,x,x,x,x,x,x,x,x,x
SMILES,MsrA inh,bovine MsrA act,AI-2 QS modul,AHR act,Tb MetRS inh,m5-HT2A agonist,JMH597 growth,BB721 lum counter,BB721 growth rt,AI-2 QS JMH597
CN(NC(=O)C(=O)NCc1ccco1)C(=O)NC1CCCCC1,-1,x,x,x,x,x,x,x,x,x
COc1ccc(C/C(N)=N/OC(=O)c2cccs2)cc1,0,-2,-84*,-3,0,-1,39,97*,22,98*
O=C(CNC(=O)c1ccco1)N/N=C/c1ccc(O)cc1O,3,2,10,5,0,-1,x,x,x,x
CCCCCC(=O)NC(=S)Nc1ccc2oc(=O)ccc2c1,-1,-3,-90*,5,0,1,19,99*,40,98*
COc1cccc(NC(=O)CN(C)C(=O)CCNC(=O)c2ccccc2OC)c1,0,-6,x,x,0,-2,x,x,x,x
Cc1ccc(/C=C/C(=O)c2ccc(O)cc2)cc1,2,-3,-94*,1,3,-4,-7,97*,-22,98*
CC1(c2ccc(Cl)cc2)NC(=O)N(CC(=O)Nc2ccc(F)cc2)C1=O (stereo not drawn),0,-3,-78*,5,-1,4,-12,86*,-15,89*
c1ccc(OCCSc2nc3ccccc3o2)cc1,0,-1,-80*,-8,0,-1,27,94*,7,96*
Cc1cccc(Oc2cnn(C(C)(C)C)c(=O)c2Cl)c1,0,-1,-92*,1,0,4,21,96*,-19,98*
COc1cccc(CSCC(=O)NCCc2ccccc2)c1OC,0,-2,25,-1,0,-1,x,x,x,x
O=C(c1cc(-c2ccc(O)cc2)on1)N1CCCCCC1,0,-2,-78*,1,0,2,3,93*,-5,96*
COc1cc(C2c3[nH]c4ccccc4c3CC3COC(=O)N32)cc(OC)c1O (stereo not drawn),-1,0,x,x,0,0,x,x,x,x
c1ccc(OCCCc2nc(-c3cccnc3)no2)cc1,0,-1,-93*,-1,-1,-2,7,98*,-15,99*
CCc1nnc(NC(=O)CSc2nnc(COc3cccc(C)c3)o2)s1,0,-1,-90*,4,0,7,13,96*,-13,98*
O=C(/C=C/c1ccccc1Cl)NCc1cccs1,-2,-4,-93*,-2,0,-3,14,97*,1,98*
